Compounds with a hit are over-represented: about 2.2% of the library has one in this group of screens.
PERK inh: block of dimerizer-induced PERK translation repression, primary screen, PERK inhibitor project, CHO PERK-DD cells, SEAP luminescence, HTS; CHO PERK-DD fusion, SEAP luminescence translation reporter; inhibition, % at 5.6 µM; actives 0.17% (n = 220,000);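 active = inhibition above the mean inhibition of all tested compounds plus 3 SD, set separately per screening campaign, cut at about 2.9% in these data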;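 also: PERK kinase domain activated by AP20187 dimerizer at 100 nM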
Runt-CBFb FRET: inhibitors of RUNX1 Runt–CBFb binding, primary screen, biochemical, FRET, Cerulean-Runt, Venus-CBFb, uHTS. Runt-related transcription factor 1 (Homo sapiens) + Core-binding factor subunit beta …. Cerulean-Runt/Venus-CBFb FRET ratio 530/480, 1 h. inhibition, % at 20 µM. actives 0.46% (n = 220,000);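 active = inhibition over about 50% at 20 µM in the single-dose screen, limit read from the data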
Target sequence (Q01196 whole entry, looked up): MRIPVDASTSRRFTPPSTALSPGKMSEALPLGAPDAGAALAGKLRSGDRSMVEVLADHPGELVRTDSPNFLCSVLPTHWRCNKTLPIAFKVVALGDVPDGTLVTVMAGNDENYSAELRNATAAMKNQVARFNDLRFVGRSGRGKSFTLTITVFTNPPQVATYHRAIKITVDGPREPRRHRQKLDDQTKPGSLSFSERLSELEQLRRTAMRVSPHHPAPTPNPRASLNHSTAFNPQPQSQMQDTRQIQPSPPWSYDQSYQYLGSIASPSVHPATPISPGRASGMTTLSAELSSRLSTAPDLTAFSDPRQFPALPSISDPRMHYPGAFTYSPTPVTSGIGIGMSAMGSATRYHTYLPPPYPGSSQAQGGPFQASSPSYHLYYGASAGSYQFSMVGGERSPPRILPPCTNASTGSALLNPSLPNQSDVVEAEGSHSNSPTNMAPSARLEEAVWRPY
Target sequence (Q13951 whole entry, looked up): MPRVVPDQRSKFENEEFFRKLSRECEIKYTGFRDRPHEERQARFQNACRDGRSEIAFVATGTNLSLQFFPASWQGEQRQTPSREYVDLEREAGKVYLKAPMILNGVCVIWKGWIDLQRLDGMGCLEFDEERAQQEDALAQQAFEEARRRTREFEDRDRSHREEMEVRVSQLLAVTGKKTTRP
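test system = Cerulean-Runt domain fusion protein, energy donor | probe or stimulus = Venus-CBFb binding partner, 100 nM | incubation = two 1 h room-temperature incubations shielded from light | detection = fluorescence energy transfer, 422 nm excitation, 530/480 nm emission | measure = loss of energy transfer signal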
Hck-Nef inh: inhibitors of Nef-activated human Hck kinase, primary screen, biochemical, Z-Lyte FRET, 384-well, Hck-YEEI | Tyrosine-protein kinase HCK (Homo sapiens), P08631 | Recombinant Hck-YEEI plus Nef, Z-Lyte FRET kinase assay | AID 463187, 2010 | inhibition, % at 20 µM | actives 0.68% (n = 220,000);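 active = Hck-Nef kinase inhibition above about 50%, limit read from the data; inactive = inhibition below that limit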
Runt-SMMHC FRET: inhibitors of RUNX1 Runt–CBFb-SMMHC binding, primary screen, biochemical, FRET, Cerulean-Runt, Venus-CBFb-SMMHC, uHTS; Runt-related transcription factor 1 (Homo sapiens) + Core-binding factor subunit beta …; Cerulean-Runt/Venus-CBFb-SMMHC FRET ratio 530/480, 1 h; inhibition, % at 20 µM; actives 0.74% (n = 220,000);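 active = mean inhibition across duplicate retests at 20 µM reaching about 50%, limit read from the data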;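 also: inhibitors lower the FRET ratio by blocking Runt binding to CBFb-SMMHC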
RanGTP-Impb inh: inhibitors of RanGTP-importin-beta interaction, primary screen, biochemical, FRET, CFP-Ran, YFP-importin-beta, homogeneous. actives 1.1% (n = 300,000). inhibition, % (test concentration not listed). cell-free CFP-Ran/YFP-importin-beta FRET ratio. Ran GTPase (GTP-bound) - importin-beta complex;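 active = more than half of the replicate wells show a fall in the fluorescence ratio signal beyond about 16%, limit read from the data, passing the limit was not always enough; inconclusive = exactly half of the replicate wells pass the set limit; inactive = fewer than half of replicates pass the limit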
eIF4E-4G inh: eIF4E–eIF4G protein interaction inhibitors, primary screen, biochemical, uHTS, TR-FRET, eIF4GI fragment; Eukaryotic translation initiation factor 4E (Mus musculus) + Eukaryotic translation …; TR-FRET eIF4E-eIF4GI(517-606) binding, 2 h; inhibition, % at 21.7 µM; actives 0.37% (n = 220,000); AID 782, 2007;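 active = inhibition above about 30%, limit read from the data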
Hits are given with their value; . = inactive; ? = inconclusive; / = no result given; + = active, no number.

SMILES | PERK inh | Runt-CBFb FRET | Hck-Nef inh | Runt-SMMHC FRET | RanGTP-Impb inh | eIF4E-4G inh
COc1ccc(Oc2c(C)oc3c(CN(C)C)c(O)ccc3c2=O)cc1 | . | . | . | . | . | .
CC1(C)CC(NC(=O)c2ccc(Br)o2)CC(C)(C)N1 | / | / | / | / | . | /
COc1ccc(CNC(=O)CN2C(=O)COc3ccc(S(=O)(=O)N4CCCC4)cc32)cc1 | / | / | / | / | . | /
Fc1ccc(NC(=S)NCc2cccs2)cc1 | . | . | . | . | . | .
CC(C)Cn1nc(NC(=O)C(C)(C)C)c2cc3ccccc3nc21 | . | . | . | . | . | .
COCc1cc(C)nc(OCC(=O)N/N=C/c2ccco2)c1C#N | . | . | . | . | . | .
N#Cc1c(N)n(CCc2ccc(F)cc2)c2nc3ccccc3nc12 | . | 93.3 | . | 77.1 | 44.4 | .
Cc1c(Br)c(=O)oc2c(C)c(O)ccc12 | . | . | . | 73 | 33 | .
CN(C(=O)N1CCN(c2ccccn2)CC1)c1ccccc1 | . | / | . | . | . | .
CCOc1ccccc1NC(=O)C1CCC(CNc2c(N3CCCCC3)c(=O)c2=O)CC1 (stereo not drawn) | . | . | . | . | . | .
COc1cc(/C=N/Nc2snc(SC)c2C#N)ccc1O | . | . | . | . | . | .
O=C(NCc1ccc(Cl)cc1)c1ccc2c(=O)n(CC3CCCO3)c(=S)[nH]c2c1 (stereo not drawn) | / | / | / | / | . | /
CSc1ncccc1C(=O)OCc1ccccc1F | . | . | . | . | . | .
Clc1ccccc1-c1nnn(Cc2ccc(-c3nn[nH]n3)cc2)n1 | . | . | . | . | . | .
CCCCOc1ccccc1C1C(C(=O)OC)=CN(CC)C=C1C(=O)OC | . | . | 62 | . | 107 | .
O=C(Nc1nc2ccc(F)cc2s1)C1CCN(S(=O)(=O)c2cc([N+](=O)[O-])ccc2Cl)CC1 | . | . | . | . | . | .
CCN(CC)c1ccc(/C=N/NC(=O)c2cccc(S(=O)(=O)N3CCOCC3)c2)c(O)c1 | . | . | . | 92 | . | .
Cc1nn2c3ccccc3nc2n(Cc2ccccc2)c1=O | 3.1 | / | . | / | / | /
Cc1ccc(-n2c(O)c(C=NC3CCS(=O)(=O)C3)c3ccccc3c2=O)cc1C (stereo not drawn) | . | . | . | . | . | .
COc1cccc(CNC(=O)c2ccc(NC3=NC4CS(=O)(=O)CC4S3)cc2)c1 (stereo not drawn) | / | / | / | / | . | /
COc1cc(Cn2c(N)c(C#N)c3nc4ccccc4nc32)cc(OC)c1 | . | 72.0 | . | 113.4 | 37.9 | .
C/C=C/C=C/[C@H]1Cc2cc(O)cc(O)c2O1 | / | . | . | . | 22.0 | .
S=c1[nH]nc(NCCCN2CCOCC2)s1 | . | . | . | . | . | 42.1
CC(C)c1cc(NCCCN2CCOCC2)n2c(nc3ccccc32)c1C#N | . | . | 54 | . | ? | .
O=C(O)C1CCCCC1C(=O)Nc1nc(-c2ccc(Cl)s2)cs1 (stereo not drawn) | . | . | 70 | . | . | .
Cc1cc2nc3c(=O)[nH]c(=O)[nH]c3nc2c([N+](=O)[O-])c1N | . | . | . | . | / | 50.3
COCCCn1c(=N)c(C(=O)NCC2CCCO2)cc2c(=O)n3ccccc3nc21 (stereo not drawn) | . | . | + | 65.3 | 172.4 | .
O=C(COC(=O)c1ccccc1SCC(=O)NC1CCS(=O)(=O)C1)NC1CCS(=O)(=O)C1 (stereo not drawn) | . | . | . | . | . | .
CCCOC(=O)c1ccc(NC(=O)CC(C)(C)C)cc1 | . | / | . | / | . | .
C#CCOc1ccc(C2C3=C(CC(C)(C)CC3=O)N(CC(=O)O)C3=C2C(=O)CC(C)(C)C3)cc1 | / | / | / | / | 162 | /
